The results in this text go back to ChEMBL document CHEMBL1127790, “Photodynamic antitumor agents: beta-methoxyethyl groups give access to functionalized porphycenes and enhance cellular uptake and activity” (J Med Chem, 1994).

The species named for data set [1] is Mus musculus. The data set is described as follows: Cellular uptake kinetics of Porphycenes saturation cell level (cs) in SSK3 murine fibrosarcoma cells. Format: ADME. The method in brief: (§1)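 Murine fibrosarcoma cells (SSK2, C3H mouse-derived; MEM/5% FCS, 37 °C, 5% CO2), 2.5 × 10^5 plated and grown 18 h. Then 2 µM porphycene in DOPC liposomes diluted in MEM, incubated at 37 °C for varying times. Cells washed, trypsinized, counted, pelleted. Extraction with methanol then acetonitrile containing diphenylanthracene internal standard. Fluorescence read at ex 370 nm against calibration plots. Saturation level from monoexponential fit.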

Data set [2] is described as follows: Cellular uptake kinetics of Porphycenes saturation cell level (cs). Format: ADME. The method in brief: as §1
For data set [3], the species on record is Mus musculus. The data set can be described thus: Tested for Photodynamic activity of Sensitizers for cultivated SSK2 cells. Format: ADME, cell-based. To be noted: read-out: LD50 (the source's name). The method in brief: (§2)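 SSK2 murine fibrosarcoma cells (C3H origin), 3 × 10^5 cells/dish after 18 h attachment, incubated 4 h at 37 °C/5% CO2 with sensitizer in DPPC liposomes (DPPC/sensitizer 100:1) diluted in MEM. Cells washed, irradiated in PBS with laser light at 20 mW/cm2 for 250 s (5 J/cm2), then kept 18 h in MEM/10% FCS. Viability by trypan blue exclusion, as percent of MEM-only controls, ≥5 dishes per point. LD50 in incubation medium by probit analysis.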

Data set [4] in a line: (§3) Tested for Photodynamic activity of Sensitizers, lethal dose concentration in incubation media as obtained by probit analysis of SSK3 fibrosarcoma cells. Format: ADME. To be noted: Mus musculus, light or radiation study; read-out: LD50 (the source's name). The method in brief:
as §2

For data set [5], the species on record is Mus musculus. The data set can be described thus: Tested for phototoxic activity of compound on SSK2 cultivated murine fibrosarcoma cells. Format: ADME, cell-based. To be noted: light or radiation study, read-out: LD50 (the source's name). The method, boiled down: as §2
The species named for data set [6] is Mus musculus. The data set is described as follows: Tested for phototoxic activity of compound on SSK3 cultivated murine fibrosarcoma cells. Format: ADME, cell-based. Conditions: light or radiation study, read-out: LD50 (the source's name).
The species entered for data set [7] is Mus musculus. The data set is described as follows: Cellular uptake kinetics of Porphycenes saturation cell level (cs)in SSK2 murine fibrosarcoma cells. Format: ADME. The method, boiled down:
as §1

For data set [8], the species on record is Mus musculus. The data set is described as follows: Cellular uptake kinetics of Porphycenes saturation cell level (cs) in SSK2 murine fibrosarcoma cells. Format: ADME. The method, boiled down: as §1
Data set [9] is filed under the species Mus musculus. Described as §3. Format: ADME, cell-based. Conditions: in vivo, read-out: LD50 (the source's name). The method, boiled down: as §2

In the case of `CCCC1=Cc2nc1ccc1[nH]c(cc1CCO)c1nc(ccc3[nH]c2cc3CCC)C(CCO)=C1`, in the data set filed under Mus musculus [1], the Cell saturation is 26 pM (10e5*cells)-1.

As to `COCCC1=Cc2nc1ccc1[nH]c(c3nc(ccc4[nH]c2cc4CCOC)C(CCOC)=C3)c2c(C(=O)OC)c(C(=O)O)ccc12`, the Cell saturation in data set [2] was 7.3 pM (10e5*cells)-1. Further, the figures for the CC50 (in the data set listed under Mus musculus [3]; in [4]) were 0.13 µM and 0.013 µM, respectively.

For the compound `CCCC1=Cc2nc1ccc1[nH]c(cc1CCOC)c1nc(ccc3[nH]c2cc3CCC)C(CCOC)=C1`, the Cell saturation in the data set filed under Mus musculus [1] is 14 pM (10e5*cells)-1.

For `COCCC1=Cc2nc1ccc1[nH]c(cc1CCOC)c1nc(ccc3[nH]c2cc3CCOC)C(CCO)=C1`, in [2], the Cell saturation is 9.3 pM (10e5*cells)-1. Besides, the results for the CC50 in the data set filed under Mus musculus [5] and in the data set listed under Mus musculus [6] were 0.09 µM and 0.0091 µM, respectively.

Consider `COCCC1=Cc2nc1ccc1[nH]c(cc1CCOC)c1nc(ccc3[nH]c2cc3CCOC)C(CCOC)=C1`, for which, in the data set listed under Mus musculus [5], the CC50 was 0.0085 µM. Also, the Cell saturation in the data set filed under Mus musculus [7] is 9.3 pM (10e5·cells)-1.

With `CCCC1=Cc2nc1ccc1[nH]c(cc1CCC)c1nc(ccc3[nH]c2cc3CCC)C(CCC)=C1`, the Cell saturation in the data set filed under Mus musculus [8] is reported as 1.5 pM (10e5*cells)-1.

As for `C=CC1=C(C)c2cc3[nH]c(cc4nc(cc5[nH]c(cc1n2)c(C)c5CCC(=O)O)C(CCC(=O)O)=C4C)c(C)c3C=C` [PROTOPORPHYRIN DISODIUM], the figures for the CC50 in the data set listed under Mus musculus [3] and in the data set listed under Mus musculus [9] were 19 µM and 1.9 µM, respectively.

On to `CCCC1=Cc2nc1ccc1[nH]c(cc1CCC)c1nc(c(OC(C)=O)cc3[nH]c2cc3CCC)C(CCC)=C1`, for which the Cell saturation in the data set listed under Mus musculus [8] is recorded as 1.2 pM (10e5*cells)-1. Moreover, the CC50 in the data set listed under Mus musculus [5] was 0.11 µM.
